Assay results published in ChEMBL document CHEMBL1123247, “Nucleoside conjugates. 7. Synthesis and antitumor activity of 1-beta-D-arabinofuranosylcytosine conjugates of ether lipids” (J Med Chem, 1986).
Values joined by “and” are separate entries in the source; they are usually repeats but may differ in a detail not shown here. Equal entries are not always repeated.

Experiments:
L1210 [1] = test: Antitumor activity was determined against the ip implanted L1210 leukemia in mice by percent median survival rate (treated/control) at 32 and 66 mg/kg (treatment of 1-5qd schedule) dosage; Range is 11.0/8.0; format: functional, Mus musculus; conditions: route intraperitoneal
In short: (§1)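 DBA/2J mice, 23-28 g, in groups of 6, were inoculated ip with 1×10^6 L1210 cells on day 0. Dosing was ip starting 24 h later on the stated daily schedules. Conjugates were given as sonicated solutions and reference prodrugs as suspensions in 0.9% NaCl with 0.5% Tween-80. Mice were observed daily until death or 45 days. Median survival T/C was calculated from survivors per NCI protocols.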

L1210 [2] = test: Antitumor activity was determined against the ip implanted L1210 leukemia in mice by range in survival days at 128 and 262 mg/kg (treatment of 1qd schedule) dosage; Range is 7-8; format: functional, Mus musculus; conditions: route intraperitoneal; in short: as §1
L1210 [3] = test: Antitumor activity was determined against the ip implanted L1210 leukemia in mice by range in survival days at 32 and 66 mg/kg (treatment of 1-5qd schedule) dosage; Range is 10-12; format: functional, Mus musculus; conditions: route intraperitoneal; in short: as §1
L1210 [4] = test: Antitumor activity against the ip implanted L1210 leukemia in mice expressed as optimal dose (1-5qd treatment schedule) required to produce greatest increase in life span was determined; format: functional, Mus musculus
In short: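 DBA/2J mice, groups of 6 (23-28 g), were inoculated ip with 1 × 10^6 L1210 cells on day 0. Dosing was ip from 24 h, in 0.9% NaCl with 0.5% Tween-80 (sonicated solution or suspension). Mice were observed daily until death or day 45. Median survival T/C followed NCI protocols, and ILS = (T/C − 1) × 100. Active range means doses giving ILS ≥25%; optimal dose means greatest ILS.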

L1210 [5] = test: Antitumor activity was determined against the ip implanted L1210 leukemia in mice by change in […] at 128 and 262 mg/kg (treatment of 1qd schedule) dosage; format: functional, Mus musculus; conditions: route intraperitoneal
In short: (§2)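 DBA/2J mice, 6 per group (wt 23-28 g), inoculated ip with 1×10^6 L1210 cells on day 0. Treatment was given ip in 0.9% NaCl with 0.5% Tween-80, starting 24 h later. Weight change was taken on day 8. Mice were observed daily until death or 45 days. Median survival T/C and %ILS = (T/C − 1) × 100 came from survivors per NCI protocols, and 45-day survivors were counted.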

L1210 [6] = test: Antitumor activity was determined against the ip implanted L1210 leukemia in mice by change in […] at 32 and 66 mg/kg (treatment of 1-5qd schedule) dosage; format: functional, Mus musculus; conditions: route intraperitoneal; in short: as §2
L1210 [7] = test: Antitumor activity was determined against the ip implanted L1210 leukemia in mice by 45-day survivors in mice at 128 and 262 mg/kg (treatment of 1qd schedule) dosage; format: functional, Mus musculus; conditions: route intraperitoneal
In short: (§3)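 DBA/2J mice in groups of 6 (wt 23-28 g) were inoculated ip with 1×10^6 L1210 cells on day 0. Dosing was ip from 24 h, in 0.9% NaCl with 0.5% Tween-80 (conjugates sonicated), across a range of doses. Mice were observed daily until death or 45 days. Median T/C was computed from survivors per NCI protocols, and ILS = (T/C − 1)×100.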

L1210 [8] = test: Antitumor activity was determined against the ip implanted L1210 leukemia in mice by 45-day survivors in mice at 32 and 66 mg/kg (treatment of 1-5qd schedule) dosage; format: functional, Mus musculus; conditions: route intraperitoneal; in short: as §3
L1210 [9] = test: Antitumor activity was determined against the ip implanted L1210 leukemia in mice by percent increase in life span at 32 and 66 mg/kg (treatment of 1-5qd schedule) dosage; format: functional, Mus musculus; conditions: route intraperitoneal; in short: as §3
L1210 [10] = test: Antitumor activity was determined against the ip implanted L1210 leukemia in mice by percent increase in life span at 128 and 262 mg/kg (treatment of 1qd schedule) dosage; format: functional, Mus musculus; conditions: route intraperitoneal; in short: as §3
L1210 [11] = test: Antitumor activity was determined against the ip implanted L1210 leukemia in mice by median survival time at 128 and 262 mg/kg (treatment of 1qd schedule) dosage; 8.0/8.0; conditions: route intraperitoneal
P388 [12] = test: Antitumor activity was determined against the ip implanted P388 leukemia in mice by percent increase in life span at 60 mg/kg (1-5qd treatment schedule) dosage; format: functional, Mus musculus; conditions: route intraperitoneal
In short: (§4)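 DBA/2J mice, 23-33 g, in groups of 6, were inoculated ip with 1×10^6 P388 cells on day 0. Dosing was ip from 24 h on the stated schedules, in 0.9% NaCl with 0.5% Tween-80 (sonicated solution or suspension). Survival was followed daily until death or 45 days. Median T/C was calculated from survivors per NCI protocols, with ILS = (T/C − 1) × 100.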

P388 [13] = test: Antitumor activity was determined against the ip implanted P388 leukemia in mice by percent median survival rate (treated/control) at 133 mg/kg (treatment of 1,5,9qd schedule) dosage; >45.0/11.5; format: functional, Mus musculus; conditions: route intraperitoneal
P388 [14] = test: Antitumor activity was determined against the ip implanted P388 leukemia in mice by percent median survival rate (treated/control) at 300 mg/kg (1 qd treatment schedule) dosage; >45.0/11.0; format: functional, Mus musculus; conditions: route intraperitoneal
P388 [15] = test: Antitumor activity was determined against the ip implanted P388 leukemia in mice by 45-day survivors in mice at 300 mg/kg (1 qd treatment schedule) dosage; format: functional, Mus musculus; conditions: route intraperitoneal; in short: as §4
P388 [16] = test: Antitumor activity was determined against the ip implanted P388 leukemia in mice by 45-day survivors in mice at 60 mg/kg (1-5qd treatment schedule) dosage; format: functional, Mus musculus; conditions: route intraperitoneal; in short: as §4
P388 [17] = test: Antitumor activity was determined against the ip implanted P388 leukemia in mice by percent median survival rate (treated/control) at 60 mg/kg (1-5qd treatment schedule) dosage; >45.0/11.5; format: functional, Mus musculus; conditions: route intraperitoneal
P388 [18] = test: Antitumor activity against ip implanted P388 leukemia in mice expressed as active dose range (1,5,9qd treatment schedule) required to produce increase in life span by >25% was determined; Range is 100-167; format: functional, Mus musculus
In short: (§5)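 P388 leukemia: 1 × 10^6 cells were given ip on day 0 to DBA/2J mice, groups of 6 (23-33 g). Treatment was ip from 24 h after inoculation, vehicle 0.9% NaCl with 0.5% Tween-80. Mice were observed daily until death or 45 days. Median survival T/C was calculated from survivors per NCI protocols, and ILS = (T/C − 1) × 100. Active range means doses giving ILS ≥25%; optimal dose means greatest ILS.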

P388 [19] = test: Antitumor activity against ip implanted P388 leukemia in mice expressed as active dose range (1-5qd treatment schedule) required to produce increase in life span by >25% was determined; Range is 40-80; format: functional, Mus musculus; in short: as §5
P388 [20] = test: Antitumor activity was determined against the ip implanted P388 leukemia in mice by change in […] at 133 mg/kg (treatment of 1,5,9qd schedule) dosage; format: functional, Mus musculus; conditions: route intraperitoneal
In short: (§6)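 P388 leukemia, 1×10^6 cells implanted ip on day 0 into DBA/2J mice, groups of 6 (wt 23-33 g). Dosing ip started 24 h post-inoculation, vehicle 0.9% NaCl containing 0.5% Tween-80. Animals were observed daily until death or 45 days. Outputs were weight change, median survival T/C from survivors per NCI protocols, and %ILS = (T/C − 1) × 100.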

P388 [21] = test: Antitumor activity was determined against the ip implanted P388 leukemia in mice by change in […] at 300 mg/kg (1 qd treatment schedule) dosage; format: functional, Mus musculus; conditions: route intraperitoneal; in short: as §6
P388 [22] = test: Antitumor activity was determined against the ip implanted P388 leukemia in mice by change in […] at 60 mg/kg (1-5qd treatment schedule) dosage; format: functional, Mus musculus; conditions: route intraperitoneal; in short: as §6
P388 [23] = test: Antitumor activity was determined against the ip implanted P388 leukemia in mice by percent increase in life span at 133 mg/kg (treatment of 1,5,9qd schedule) dosage; format: functional, Mus musculus; conditions: route intraperitoneal; in short: as §4
P388 [24] = test: Antitumor activity was determined against the ip implanted P388 leukemia in mice by range in survival days at 300 mg/kg (1 qd treatment schedule) dosage; Range is 39->45; format: functional, Mus musculus; conditions: route intraperitoneal
P388 [25] = test: Antitumor activity was determined against the ip implanted P388 leukemia in mice by 45-day survivors in mice at 133 mg/kg (treatment of 1,5,9qd schedule) dosage; format: functional, Mus musculus; conditions: route intraperitoneal; in short: as §4
P388 [26] = test: Antitumor activity was determined against the ip implanted P388 leukemia in mice by percent increase in life span at 300 mg/kg (1 qd treatment schedule) dosage; format: functional, Mus musculus; conditions: route intraperitoneal; in short: as §4
P388 [27] = test: Antitumor activity against the ip implanted P388 leukemia in mice expressed as optimal dose (1,5,9qd treatment schedule) required to produce greatest increase in life span was determined; format: functional, Mus musculus; set-up: unit: mg/kg; in short: as §5
P388 [28] = test: Antitumor activity against the ip implanted P388 leukemia in mice expressed as optimal dose (1-5qd treatment schedule) required to produce greatest increase in life span was determined; format: functional, Mus musculus; set-up: unit: mg/kg; in short: as §5
P388 [29] = test: Antitumor activity against the ip implanted P388 leukemia in mice expressed as optimal dose (1 qd treatment schedule) required to produce greatest increase in life span was determined; format: functional, Mus musculus; in short: as §5
P388 [30] = test: Antitumor activity against ip implanted P388 leukemia in mice expressed as active dose range (1 qd treatment schedule) required to produce increase in life span by >25% was determined; Range is 200-400; format: functional, Mus musculus; in short: as §5

CCCCCCCCCCCCCCCCCCOCC(COP(=O)(O)O)OC(=O)CCCCCCCCCCCCCCC.Nc1ccn([C@@H]2O[C@H](COP(=O)(O)O)[C@@H](O)[C@@H]2O)c(=O)n1 (racemic)
median survival time (L1210 [1]): 11 days
Range (L1210 [2]): 7
Range (L1210 [3]): 10
Optimal dose (L1210 [4]): 32 mg and 66 mg
Weight change (L1210 [5]): 3.2 g mouse-1
Weight change (L1210 [6]): 3.5 g mouse-1
Survivors (L1210 [7]): 0
Survivors (L1210 [8]): 0
ILS (L1210 [9]): 38
ILS (L1210 [10]): 0
median survival time (L1210 [11]): 8 days

CCCCCCCCCCCCCCCC(=O)OCC(COP(=O)(O)OP(=O)(O)OC[C@H]1O[C@@H](n2ccc(N)nc2=O)[C@@H](O)[C@@H]1O)OC(=O)CCCCCCCCCCCCCCC (mixture of isomers)
ILS (P388 [12]): >291
T/C (P388 [13]): >45%
T/C (P388 [14]): >45%
Survivors (P388 [15]): 4
Survivors (P388 [16]): 6
T/C (P388 [17]): >45%
Active dose range (P388 [18]): 100 mg/kg/day
Active dose range (P388 [19]): 40 mg/kg/day
Weight change (P388 [20]): 0.37 g mouse-1
Weight change (P388 [21]): -1.7 g mouse-1
Weight change (P388 [22]): -3.27 g mouse-1
ILS (P388 [23]): >291
Range (P388 [24]): 39
Survivors (P388 [25]): 6
ILS (P388 [26]): >309
Optimal dose (P388 [27]): 133 mg
Optimal dose (P388 [28]): 60 mg
Optimal dose (P388 [29]): 300 mg/kg/day
Active dose range (P388 [30]): 200 mg/kg/day
